Several values for one entry are separate records, joined by “and”; a condition that tells them apart may be missing. Equal values may be shown once. Read-outs that look alike come from different tables or passages of the source.
What was measured:
HeLa (cervical cancer) = details: cited from earlier work
MDA-MD-231 (breast CSC) = details: cited from earlier work
Log = format: physicochemical; details: for Estimated Log(Do/w) of protonation state: best fit of Figures 2–4, error +/− 0.2
Outline: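 Modified shake-flask method in the dark, using 0.1 M acetate (pH 4.00–5.25) or 0.1 M phosphate (pH 5.8–8.0) buffer. Octanol and buffer were mutually pre-saturated for 24 h. Test compound (200 μM) in buffer-saturated octanol was stirred 1:1 with octanol-saturated buffer for 24 h at ambient temperature. The filtered aqueous phase was quantified by UV-Vis. logD = log([Ru]org/[Ru]aq), quadruplicate mean. Per-species values were fitted from pKa-based fractions.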

MCF7 (breast cancer) = details: cited from earlier work
[1] = standard deviation in parenthesis; cited from earlier work
[2] = Mole fractions of protonation states calculated from pKa values; format: physicochemical
MCF10A (normal) = details: cited from earlier work
[3] = read-out: IC50 light, irradiation for one hour with blue light (450 nm)

Question: For [(bipy)2Ru(6,6’-dhbp)]^2+ [Compound 1A], which “PI (phototoxicity index, IC50 dark / IC50 light)” value (HeLa (cervical cancer)) is on record?
Answer: 0.73

Question: And the IC50 (HeLa (cervical cancer); read-out: IC50 dark, dark)?
Answer: 148 µM

Question: And the IC50 (HeLa (cervical cancer); [3])?
Answer: 202 µM

Question: What about the “PI (phototoxicity index, IC50 dark / IC50 light)” value (MDA-MD-231 (breast CSC); MDA-MD-231) of the same substance?
Answer: 3.5

Question: And the IC50 (MDA-MD-231 (breast CSC); read-out: IC50 dark, MDA-MD-231, dark)?
Answer: 1010 µM

Question: And the IC50 (MDA-MD-231 (breast CSC); read-out: IC50 light, MDA-MD-231, irradiation for one hour with blue light (450 nm))?
Answer: 290 µM

Question: What about the “Estimated Log(Do/w) of protonation state” value (Log; Acidic Form (XA)) of the same substance?
Answer: −0.1

Question: And the “Estimated Log(Do/w) of protonation state” value (Log; Basic Form (XB))?
Answer: 1.6

Question: What about the “Estimated Log(Do/w) of protonation state” value (Log; Monoprotic Acid) of the same substance?
Answer: 0.9

Question: What about the “Increase of Log(Do/w) from acidic form (XA) to basic form (XB)” value (Log; orders of magnitude / log units, listed as 1) of the same substance?
Answer: ~ 1.7 and 1.7

Question: And the “Log(Do/w)” value (Log; pH 4.00, 0.1M Acetate Buffer)?
Answer: 0.04(3)

Question: And the “Log(Do/w)” value (Log; pH 5.00, 0.1M Acetate Buffer)?
Answer: 0.11(2)

Question: What about the “Log(Do/w)” value (Log; pH 6.00, 0.1M Phosphate Buffer) of the same substance?
Answer: 0.57(2)

Question: And the “Log(Do/w)” value (Log; pH 6.60, 0.1M Phosphate Buffer)?
Answer: 1.10(2)

Question: And the “Log(Do/w)” value (Log; pH 7.00, 0.1M Phosphate Buffer)?
Answer: 1.18(1)

Question: And the “Log(Do/w)” value (Log; pH 7.40, 0.1M Phosphate Buffer)?
Answer: 1.36(1)

Question: And the “Log(Do/w)” value (Log; pH 8.00, 0.1M Phosphate Buffer)?
Answer: 1.39(2)

Question: What about the “PI (phototoxicity index, IC50 dark / IC50 light)” value (MCF7 (breast cancer); MCF7) of the same substance?
Answer: ~1

Question: And the IC50 (MCF7 (breast cancer); read-out: IC50 dark, MCF7, dark)?
Answer: > 500 µM

Question: And the IC50 (MCF7 (breast cancer); read-out: IC50 light, MCF7, irradiation for one hour with blue light (450 nm))?
Answer: > 500 µM

Question: What about the pKa1 [1] of the same substance?
Answer: 5.26

Question: What about the pKa2 [1] of the same substance?
Answer: 7.27

Question: What about the pKa avg [1] of the same substance?
Answer: 6.3

Question: And the “Proportion of monoprotic species” value ([2]; pH 6.0 to 6.6)?
Answer: 80–83%

Question: And the “Mole fraction of acidic form (XA)” value ([2]; pH 7.4)?
Answer: ~0.003

Question: What about the “Mole fraction of monoprotic species” value ([2]; pH 7.4) of the same substance?
Answer: ~0.42

Question: And the “PI (phototoxicity index, IC50 dark / IC50 light)” value (MCF10A (normal))?
Answer: >2.4

Question: And the IC50 (MCF10A (normal); read-out: IC50 dark, dark)?
Answer: > 500 µM

Question: And the IC50 (MCF10A (normal); [3])?
Answer: 210 µM

Reference: PMC7012720 (Journal of inorganic biochemistry, 2019)
